# Source: ChEMBL document CHEMBL1671680, “Pradimicin S, a highly soluble nonpeptidic small-size carbohydrate-binding antibiotic, is an anti-HIV drug lead for both microbicidal and systemic use” (Antimicrob Agents Chemother, 2010)
# The source made the active and inactive calls. No cut-off for these calls is given here.
# How the values were obtained:
# PBMC [1] = test: Cytotoxicity against human PBMC cells at 50 uM after 7 days; type: cell-based; settings: 168 h
# [2] = tested on: Human immunodeficiency virus 1; test: Antiviral activity against HIV-1 3B infected in human HUT78 cells assessed as prevention of syncytium formation between persistently HIV-1 3B-infected HUT-78 cells and uninfected SupT1 cells after 3 to 4 days by ELISA; type: functional, organism-based; settings: Human immunodeficiency virus 1, 3B, SUP-T1
# PBMC [3] = test: Immunostimulatory activity against human PBMC assessed as IL-1ra production at 21 uM after 72 hrs; type: functional, cell-based
# Summary of the method: (§1)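 Unstimulated PBMCs and PHA-blasts from three donors, in three independent experiments, cultured with test compound at 20 μg/ml (21 or 22 μM). Supernatants collected after 72 h. The cytokine profile was read on a Bio-Plex 27-plex human cytokine bead immunoassay, using beads coupled to cytokine-specific monoclonal antibodies and run per the kit instructions.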
# PBMC [4] = test: Immunostimulatory activity against human PBMC assessed as IL-9 production at 21 uM after 72 hrs; type: functional, cell-based; summary of the method: as §1
# PBMC [5] = test: Immunostimulatory activity against human PBMC assessed as IL-13 production at 21 uM after 72 hrs; type: functional, cell-based; summary of the method: as §1
# PBMC [6] = test: Immunostimulatory activity against human PBMC assessed as suppression of IL-2 production at 21 uM after 72 hrs; type: functional; summary of the method: as §1
# PBMC [7] = test: Immunostimulatory activity against human PBMC assessed as suppression of RANTES production at 22 uM after 72 hrs; type: functional
# [8] = Aqueous solubility of the compound; type: physicochemical; settings: aqueous medium; read-out: Activity
# [9] = Aqueous solubility of the compound at physiological pH; type: physicochemical; settings: aqueous medium
# [10] = tested on: Human immunodeficiency virus 1; test: Antiviral activity against X4 tropic HIV-1 3B infected in human PBMC assessed as inhibition of viral replication […] by ELISA; type: functional, organism-based; settings: Human immunodeficiency virus 1, 3B
# Summary of the method: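 PBMCs from healthy donors were stimulated with PHA (2 μg/ml) for 3 days, then seeded at 0.5 × 10^6 cells/well in RPMI 1640 with 10% FCS, IL-2 (25 U/ml) and compound. Virus was added at a final 250 pg p24/ml. Supernatant was taken at day 12 for p24 antigen ELISA.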
# [11] = Cytotoxicity against human PBMC after 7 days by trypan blue staining; type: cell-based
# [12] = tested on: Human immunodeficiency virus 1; test: Ratio of EC90 to EC50 for R5 tropic HIV-1 clade G isolate BCF-DIOUM infected in human PBMC; type: functional
# Summary of the method: (§2)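 PBMCs from healthy donors were PHA-stimulated (2 μg/ml, 3 days, 37°C), then seeded at 0.5 × 10^6 per well with compound dilutions in RPMI 1640 with 10% FCS and IL-2 (25 U/ml). Virus was added at 250 pg p24 or p27/ml final. On day 12, supernatant HIV-1 p24 or HIV-2 p27 was measured by ELISA, giving EC50 and EC90.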
# [13] = tested on: Human immunodeficiency virus 1; test: Ratio of EC90 to EC50 for X4 tropic HIV-1 group O isolate BCF06 infected in human PBMC; type: functional; summary of the method: as §2
# [14] = tested on: Human immunodeficiency virus 1; test: Ratio of EC90 to EC50 for X4 tropic HIV-1 3B infected in human PBMC; type: functional; summary of the method: as §2
# [15] = tested on: Human immunodeficiency virus 1; test: Ratio of EC90 to EC50 for X4 tropic HIV-1 Bal infected in human PBMC; type: functional; settings: in the assay text read “R5 tropic” for “X4 tropic”; summary of the method: as §2
# [16] = tested on: Human immunodeficiency virus 2; test: Antiviral activity against HIV-2 ROD infected in human CEM cells assessed as inhibition of virus-induced cytopathicity after 3 to 4 days by microscopic analysis; type: functional, organism-based; settings: Human immunodeficiency virus 2, ISOLATE ROD, CCRF-CEM
# Summary of the method: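 CEM cells (5 × 10^5/ml) infected at 100 CCID50/ml, mixed 1:1 with compound dilutions, incubated 3–4 days at 37°C; giant cells counted microscopically against untreated infected controls; EC50 is the concentration preventing syncytium formation by 50%.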
# [17] = Cytotoxicity against human CEM cells after 7 days by trypan blue staining; type: cell-based, CCRF-CEM
# [18] = Cytotoxicity against human MT4 cells after 7 days by trypan blue staining; type: cell-based
# [19] = tested on: Human immunodeficiency virus 1; test: Antiviral activity against X4 tropic HIV-1 clade D isolate UG270 infected in human PBMC assessed as inhibition of viral replication after 12 days by ELISA; settings: Human immunodeficiency virus 1, clade D isolate UG270, 12 days
# PBMC [20] = test: Cytotoxicity against human PBMC cells at 500 uM after 7 days; type: cell-based; settings: 168 h
# Summary of the method: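 Mock-infected PHA-stimulated PBMC exposed to compound in RPMI 1640 with 10% FCS and IL-2 (25 U/ml); viability measured by trypan blue staining at day 7.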
# [21] = tested on: Human immunodeficiency virus 1; test: Ratio of KD for HIV-1 HXB2 gp41 to KD for HIV-1 3B gp120
# Summary of the method: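 SPR was run at 25°C. HIV-1 IIIB gp120 (CHO-derived, 122 RU) and HXB2 gp41 (Pichia-derived, 58 RU) were amine-coupled to a CM5 chip. Compound (2.5–40 μM, 2-fold steps) in HBS-P pH 7.4 with 10 mM CaCl2 was injected for 2 min at 45 μl/min, and dissociation was followed for 6 min. Apparent ka, kd and KD came from a 1:1 model fit of the three lowest concentrations.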
# [22] = tested on: Human immunodeficiency virus 1; test: Ratio of EC50 for compound pretreated HIV-1 3B isolate 42 harboring gp120 mutant infected in human CEM cells to EC50 for HIV-1 3B expressing wild type gp120; type: functional, CCRF-CEM
# [23] = Chemical stability of the compound in PBS solution at 50 degC after 4 days by HPLC; type: physicochemical; settings: buffer, 96 h
# Summary of the method: (§3)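 1 mM compound held 4 days in PBS at 50°C, or in 7 mM sodium phosphate pH 4.0 at room temperature; then analysed by reverse-phase HPLC (phosphate/heptanesulfonate pH 3.2 buffer–acetonitrile gradient, 1 ml/min).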
# [24] = Chemical stability of the compound in 7mM sodium phosphate buffer after 4 days by HPLC at pH 4; type: physicochemical; settings: pH 4, 96 h; summary of the method: as §3
# [25] = tested on: Human immunodeficiency virus 1; test: Antiviral activity against HIV-1 3B cells infected in human PBMC cells assessed as inhibition of virus-induced cytopathicity after 3 to 4 days by microscopic analysis; type: functional, organism-based; settings: Human immunodeficiency virus 1, 3B
# [26] = tested on: Human immunodeficiency virus 1; test: Ratio of kd for HIV-1 HXB2 gp41 to kd for 3B gp120
# [27] = tested on: Human immunodeficiency virus 1; test: Ratio of ka for HIV-1 3B gp120 to ka for HIV-1 HXB2 gp41
SMILES,EC50 [2] [µM],Activity (PBMC [3]),Activity (PBMC [4]),Activity (PBMC [5]),fold change (FC) (PBMC [6]),fold change (FC) (PBMC [7]),EC50 [10] [µM],Ratio [12],Ratio [13],Ratio [14],Ratio [15],EC50 [16] [µM],CC50 at 168 h [17] [µM],EC50 [19] [µM],also measured
CN[C@@H]1[C@H](O[C@@H]2OC[C@@H](O)[C@H](O)[C@H]2O)[C@@H](O)[C@H](O[C@H]2c3cc(C)c(C(=O)N[C@H](C)C(=O)O)c(O)c3-c3c(cc4c(c3O)C(=O)c3cc(OC)cc(O)c3C4=O)[C@@H]2O)O[C@@H]1C [PRADIMICIN A],3.4,inactive,inactive,inactive,4,4,2.6,2,2,2,2,5.2,> 100,3,Activity (PBMC [1]): > 95%; solubility [8]: 50 µM; solubility [9]: > 20 µM; CC50 at 168 h [11]: > 50 µM; CC50 at 168 h [18]: > 50 µM
CN[C@@H]1[C@H](O[C@@H]2O[C@H](CO)[C@@H](O)[C@H](OS(=O)(=O)O)[C@H]2O)[C@@H](O)[C@H](O[C@H]2c3cc(C)c(C(=O)N[C@H](C)C(=O)O)c(O)c3-c3c(cc4c(c3O)C(=O)c3cc(OC)cc(O)c3C4=O)[C@@H]2O)O[C@@H]1C [PRADIMICIN S],6,inactive,inactive,inactive,4,4,8.5,2,2,2,2,9.6,> 100,18,Activity (PBMC [20]): > 95%; Ratio [21]: 30; Ratio EC50 [22]: >=20; Stability [23]: Stable; Stability [24]: Stable; EC50 [25]: 8.5 µM; kd ratio [26]: 5; ka ratio [27]: 10
